Compound activity deposited in PubChem BioAssay by NMMLSC.
Shown are actives, neighbours in structure and some others; about 2.5% of the full set was active somewhere.
Efflux pump mplx: antifungal efflux pump inhibition, Nile Red retention; S. cerevisiae Candida pump triplex; AID 485275; inhibition, % at 10 µM; 330,000 tested, 0.44% active;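 active = plate passing quality check with inhibition over a set limit, or well fluorescence over plate mean plus 4 SD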;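 also: Nile Red retained in pooled yeast measured as flow cytometry median fluorescence; 0% = buffer negative control and 100% = Enniatin B positive control; higher means more Nile Red kept so more efflux inhibition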
MEKK2 mut-MEK5: signal of MEK5 binding to mutant human MEKK2 PB1 domain. percent response, % at 10 µM. 290,000 tested, 0.35% active. bead flow cytometry, Alexa488-MEK5 binding to MEKK2 mutant; in the data active = percent response above about 24%, passing the limit was not always enough
ABCB1 inh: inhibitors of human ABCB1 transporter, ABCG2 counter-screen; P08183; inhibition, % at 6.6 µM; CCRF-Adr cells, JC-1 efflux, flow cytometry; 190,000 tested, 0.067% active; in the data active = inhibition above about 40%;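 also: 0% = vehicle and 100% = reference inhibitor; higher value means more JC-1 retained so stronger ABCB1 efflux block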
ABCG2 block: human ABCG2 inhibition, ABCB1 as counter-screen; AID 1325; inhibition, % at 6.6 µM; 190,000 tested, 0.1% active; IgMXP3 cells, JC-1 efflux, flow cytometry;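 active = inhibition above 80%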;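 also: 0% = DMSO and 100% = nicardipine control wells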
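Times: 10 min at 25 °C | Test system: Two drug-resistant human cell lines, ABCG2 and ABCB1 | Quantity: 3 million cells/mL final, two lines in 1:1 ratio | Signal: Flow cytometry, 530 nm JC-1 signal | Dosing: Compound at 6.6 µM | Controls: Nicardipine and DMSO wells | Reagent: JC-1 as fluorescent efflux pump substrate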
MEKK2wt PB1 HTS: raises or lowers MEK5 binding to wildtype human MEKK2 PB1 domain; 290,000 tested, 1.1% active; binding response (% of control), % at 10 µM; bead flow cytometry, Alexa488-MEK5 binding to MEKK2 WT; actives lie on both sides; Q9Y2U5; in the data active = binding response below about 67% or above about 130%
MEKK3 PB1 HTS: raises or lowers MEK5 binding to the human MEKK3 PB1 domain. bead-based flow cytometry, Alexa488-MEK5 binding to MEKK3; actives lie on both sides; 0 = blocked by unlabeled MEK5, 100 = vehicle. AID 1529. Q99759. binding response (% of control), % at 10 µM. 290,000 tested, 1.4% active;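 active = binding response more than 3 SD above or below the average of its plate-row segment, actives on both sides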;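 also: Alexa488 bead fluorescence after subtracting the streptavidin-only scavenger bead signal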
Target sequence (Q99759 whole entry, looked up, the tested form may be a part): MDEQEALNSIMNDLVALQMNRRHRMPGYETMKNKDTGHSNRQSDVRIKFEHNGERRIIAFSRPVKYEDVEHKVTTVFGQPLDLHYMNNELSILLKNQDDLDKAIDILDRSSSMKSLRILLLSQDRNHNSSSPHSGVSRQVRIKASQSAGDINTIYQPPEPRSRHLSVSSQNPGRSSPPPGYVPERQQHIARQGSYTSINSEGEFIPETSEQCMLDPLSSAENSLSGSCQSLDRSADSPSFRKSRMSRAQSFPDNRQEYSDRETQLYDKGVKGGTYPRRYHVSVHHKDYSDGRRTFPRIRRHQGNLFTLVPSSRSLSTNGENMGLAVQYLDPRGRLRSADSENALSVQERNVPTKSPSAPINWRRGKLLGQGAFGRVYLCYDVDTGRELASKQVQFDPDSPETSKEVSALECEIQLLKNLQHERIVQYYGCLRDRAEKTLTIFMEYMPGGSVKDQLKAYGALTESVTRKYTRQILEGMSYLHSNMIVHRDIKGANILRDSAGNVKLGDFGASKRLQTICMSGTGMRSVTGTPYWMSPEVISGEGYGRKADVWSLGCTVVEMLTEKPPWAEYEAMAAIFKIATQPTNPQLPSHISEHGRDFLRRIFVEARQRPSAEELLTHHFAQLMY
MEKK2wt confirm: raises or lowers MEK5 binding to wildtype human MEKK2, retest. shares compounds with MEKK3 PB1 HTS. bead flow cytometry, Alexa488-MEK5 binding to MEKK2 WT; actives lie on both sides. binding response (% of control), % at 10 µM. 5,900 tested, 2.4% active; in the data active = binding response below about 16% or above about 210%; inactive = in between
MEKK2mut confirm: signal of MEK5 binding to mutant human MEKK2, retest | shares compounds with MEKK3 PB1 HTS | bead flow cytometry, Alexa488-MEK5 binding to MEKK2 mutant | percent response, % at 10 µM | 5,900 tested, 2% active; in the data active = percent response mostly above about 71%, no sharp cut-off; inactive = mostly below about 38%;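 also: higher means compound restores mutant binding toward wildtype level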
MEKK3 confirm: confirmation of inhibitors of MEK5 binding to human MEKK3 | shares compounds with MEKK3 PB1 HTS | bead flow cytometry, Alexa488-MEK5 binding to MEKK3; hits give low values | binding response (% of control), % at 10 µM | 5,900 tested, 1.8% active;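 active = binding response below 72% of control, or above a set upper limit, though filed actives all read lower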;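 also: 100% = DMSO only wells and 0% = binding blocked by excess unlabeled MEK5; lower values mean stronger disruption of MEK5 binding to MEKK3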
The depositor's hits bear a star; x = no result shown; [ ] = dose if it differs, or a comment.

SMILES	Efflux pump mplx	MEKK2 mut-MEK5	ABCB1 inh	ABCG2 block	MEKK2wt PB1 HTS	MEKK3 PB1 HTS	MEKK2wt confirm	MEKK2mut confirm	MEKK3 confirm
Cc1ccc(-c2nc(C(=O)NCCCN3CCOCC3)cc3c2[nH]c2ccccc23)cc1	0.6	21.0	x	x	142.0*	101.0	156.0	41.0	108.0
CCCCC1=CC2=C(c3ccco3)C(=O)C(C)(OC(=O)c3ccc(OC)cc3)C(=O)C2=CN1C(CO)CO (centres undefined)	0.0	4.0	x	x	144.0*	115.0	97.0	-1.0	97.0
CCCC1=Nc2cc(C(=O)NCCCOCC)ccc2Sc2ccccc21	0.1	1.0	0.5	19.7	100.0	100.0	x	x	x
Cc1cc(OCC(=O)NC2CCCCC2)ccc1Cl	-0.1	2.0	0.2	0.0	105.0	147.0*	107.0	3.0	102.0
O=c1cc(-c2ccc(F)cc2)oc2ccccc12	0.0	2.0	x	x	2.0*[inhibitor]	2.0*[inhibitor]	99.0	6.0	104.0
CC[C@@]1(c2ccccc2)C(=O)N(C(=O)OC)N1C(=O)OC	-0.1	-7.0	x	x	83.0	101.0	x	x	x
CC1CCN(S(=O)(=O)c2ccc3c(c2)N(CC(=O)NCCN2C(C)CCCC2C)C(=O)CS3)CC1 (centres undefined)	-0.1	1.0	x	x	112.0	101.0	x	x	x
Cc1ccc(-c2ccc(SCC(=O)N3CCN(c4ccccc4)CC3)nn2)cc1	0.1	1.0	-0.6	-7.8	105.0	138.0*	105.0	-3.0	102.0
Cc1c(-c2ccccc2)oc2c(C(=O)N3CCN(c4ccccc4F)CC3)cccc2c1=O	0.0	-2.0	2.2	2.8	96.0	97.0	x	x	x
Cn1cc(Br)c(C(=O)N/N=C/c2cc3c(cc2Cl)OCO3)n1	x	-6.0	x	x	93.0	95.0	x	x	x
CCOC(=O)c1c(NC(=O)c2nn(CC)cc2Br)sc2c1CCCCC2	-0.1	-3.0	0.9	5.6	100.0	104.0	x	x	x
O=C(NC1CCN(Cc2ccccc2)CC1)C1CCN(c2nnc(-n3cccc3)s2)CC1	0.1	50.0*	1.7	4.8	203.0*	112.0	183.0	65.0	111.0
CC(C)COc1ccc(C(=O)NCc2ccco2)cc1	0.0	4.0	0.3	10.1	103.0	100.0	x	x	x
CN(C)CCCN=Cc1c(O)n(Cc2ccc3c(c2)OCO3)c(=O)c2ccccc12	0.0	9.0	3.3	15.4	125.0	96.0	x	x	x
O=C(NNc1cc(Cl)ccc1Cl)c1cccs1	-0.1	25.0	x	x	127.0	130.0*	107.0	1.0	107.0
COc1ccc(C2=COc3ccccc3C(=O)N2)cc1	-0.1	-6.0	-0.2	1.1	89.0	98.0	x	x	x
COC(=O)Cc1cccc2c(=O)c3ccccc3oc12	0.1	-11.0	x	x	94.0	96.0	x	x	x
O=C(CSc1c2c(nc3cc(Cl)ccc13)CCCC2)NCc1ccco1	-0.1	-1.0	0.7	1.8	90.0	97.0	x	x	x
CC(C)CCNC(=O)Cc1csc(-c2ccccc2)n1	0.0	-46.0	-1.9	11.0	3.0*[inhibitor]	2.0*[inhibitor]	92.0	-6.0	91.0
CCN(CC)CCCN(C(=O)c1ccco1)c1nc(-c2ccc(C)cc2)cs1	0.1	-1.0	1.1	3.3	135.0	105.0	x	x	x
O=C(NCc1ccc(Cl)cc1)C1CCC(CNS(=O)(=O)c2ccccc2)CC1 (centres undefined)	0.0	8.0	x	x	101.0	102.0	x	x	x
O=C(NCC(F)(F)F)Nc1cccnc1	0.1	22.0	1.6	16.7	121.0	127.0*	105.0	1.0	101.0
Cc1ccc2cc(C#N)c(SCC(=O)N3CCCC3)nc2c1	0.1	-11.0	x	x	43.0*[inhibitor]	45.0*[inhibitor]	94.0	-8.0	95.0
COc1ccc(-c2nc(C(=O)NCCCN3CCOCC3)cc3c2[nH]c2ccccc23)cc1OC	-0.1	15.0	x	x	137.0*	105.0	150.0	24.0	110.0
C[C@@H](NC(=O)c1[nH]cnc1C(=O)Nc1ccon1)c1ccccc1	-0.2	x	x	x	x	x	x	x	x
SMILES	Efflux pump mplx	MEKK2 mut-MEK5	ABCB1 inh	ABCG2 block	MEKK2wt PB1 HTS	MEKK3 PB1 HTS	MEKK2wt confirm	MEKK2mut confirm	MEKK3 confirm
COc1ccccc1C1CCCN1Cc1nc(-c2ccc(C)s2)oc1C (centres undefined)	0.1	-14.0	-0.2	-0.1	63.0*[inhibitor]	61.0*[inhibitor]	107.0	6.0	101.0
CN(C)c1nc(OCCOC(=O)COc2ccc(Cl)cc2Cl)nc(N(C)C)n1	0.1	-5.0	2.1	24.6	91.0	93.0	x	x	x
COc1ccccc1CNC(=O)CCNS(=O)(=O)/C=C/c1ccc(C)cc1	0.2	x	x	x	x	x	x	x	x
COc1cc(/C=N/NC(=O)C2COc3ccccc3O2)ccc1O (centres undefined)	0.0	-3.0	x	x	96.0	102.0	x	x	x
COc1ccccc1CCc1nnc(CCC(=O)NC(C)Cn2nc(C)cc2C)o1 (centres undefined)	0.1	-18.0	-0.3	-0.2	50.0	37.0*[inhibitor]	104.0	4.0	107.0
CCN(CC)CCCN(C(=O)c1cccc(C)c1)c1nc(-c2ccc(OC)cc2)cs1	0.1	14.0	x	x	143.0*	106.0	151.0	22.0	106.0
CC(C)(C)NCc1cc(Cl)ccc1OCc1ccccc1F	0.0	-22.0	0.5	5.7	70.0	75.0*[inhibitor]	101.0	0.0	99.0
Brc1ccc(/C=N/Nc2ccccn2)cc1	0.0	0.0	-0.2	-0.1	114.0	127.0	x	x	x
CCCN1C(=O)/C(=C/c2ccncc2)SC1=S	-0.1	5.0	-0.4	-1.3	105.0	111.0	x	x	x
CCN1C(=O)[C@H]2[C@H]3CN=C(SCc4ccc(C)cc4)N3[C@@](C)(C(=O)OC)[C@H]2C1=O	0.1	x	x	x	x	x	x	x	x
O=C(O)C1Cc2c([nH]c3ccccc23)C(c2ccc3c(c2)OCO3)N1 (centres undefined)	0.3	13.0	0.1	2.0	6.0*[inhibitor]	97.0	101.0	-4.0	100.0
CCCCCCn1nc(C(=O)Nc2nc3c(s2)CCCC3)c2ccccc2c1=O	0.1	28.0	2.5	30.4	130.0	103.0	x	x	x
Cc1ccc(-n2c(-c3cccs3)nc3nc4ccccc4nc32)cc1	0.1	-1.0	-0.6	-5.7	91.0	122.0	x	x	x
O=C(NCc1ccccc1)C(c1ccco1)N(C(=O)c1cnccn1)c1ccc(F)cc1 (centres undefined)	0.2	x	1.2	5.0	x	x	x	x	x
COc1ccc2nc3cc(Cl)ccc3c(Nc3cc(CN4CCCC4)c(O)c(CN4CCCC4)c3)c2n1	0.3	22.0	x	x	138.0*	97.0	138.0	26.0	96.0
